# Activity calls are given as the source filed them. The rule behind the calls is not given here. Bridge positions count the residues as written; N and C are the ends. Square brackets hold non-standard residues; d marks the D form. Peptide text beside a SMILES is read from it. Mpa = O=C(O)CCS
# How the values were obtained:
# [1] = Protein binding in rat plasma at 200 to 1000 ng/ml measured after 15 mins by UC-LC/MS/MS analysis; assay type: ADME, cell-free; conditions: read-out: PPB (converted)
# Method in brief: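 Peptide spiked into rat plasma to final 200-1000 ng/mL, incubated 15 min at 37 °C, ultracentrifuged at 773,000 xg for 30 min at 37 °C; middle-layer sample quantified by LC/MS/MS; binding (%) = (Ci − Cm)/Ci × 100; quadruplicate.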
# [2] = Clearance in Sprague-Dawley rat at 0.1 mg/kg, iv administered as cassette dose by LC-MS/MS analysis; assay type: ADME, organism-based; conditions: in vivo
# Vasopressin V2 receptor = Vasopressin V2 receptor (Homo sapiens, UniProt P30518); assay: Agonist activity at recombinant human V2 receptor expressed in HEK293 cells measured after 5 hrs by cAMP response element driven luciferase reporter gene assay; assay type: functional, cell-based
# Vasopressin V1a receptor = Vasopressin V1a receptor (Homo sapiens, UniProt P37288); assay: Agonist activity at recombinant human V1a receptor expressed in HEK293 cells up to 1000 nM measured after 5 hrs by luciferase reporter gene assay; assay type: cell-based; conditions: hek293, 5 h
# [3] = Non-renal clearance in nephrectomized Sprague-Dawley rat at 0.1 mg/kg, iv administered as cassette dose by LC-MS/MS analysis; assay type: ADME, organism-based; conditions: in vivo
# [4] = target: T1, Oxytocin receptor (Homo sapiens) (UniProt P30559); assay: Agonist activity at human OTR stably expressed in CHOK1 cells up to 10000 nM by NFAT-luciferase reporter gene assay; assay type: cell-based
# T1 sequence (whole entry): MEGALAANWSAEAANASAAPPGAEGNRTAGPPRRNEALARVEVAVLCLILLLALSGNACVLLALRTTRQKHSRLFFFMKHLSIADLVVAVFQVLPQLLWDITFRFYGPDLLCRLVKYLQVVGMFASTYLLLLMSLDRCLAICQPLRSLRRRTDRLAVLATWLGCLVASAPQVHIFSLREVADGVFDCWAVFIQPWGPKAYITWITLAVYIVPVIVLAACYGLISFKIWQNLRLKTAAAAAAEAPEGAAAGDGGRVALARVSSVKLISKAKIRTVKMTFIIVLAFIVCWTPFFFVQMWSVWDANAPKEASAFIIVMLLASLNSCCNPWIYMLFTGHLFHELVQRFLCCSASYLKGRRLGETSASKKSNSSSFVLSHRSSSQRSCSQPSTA
# Sequence of Vasopressin V2 receptor (P30518 whole entry): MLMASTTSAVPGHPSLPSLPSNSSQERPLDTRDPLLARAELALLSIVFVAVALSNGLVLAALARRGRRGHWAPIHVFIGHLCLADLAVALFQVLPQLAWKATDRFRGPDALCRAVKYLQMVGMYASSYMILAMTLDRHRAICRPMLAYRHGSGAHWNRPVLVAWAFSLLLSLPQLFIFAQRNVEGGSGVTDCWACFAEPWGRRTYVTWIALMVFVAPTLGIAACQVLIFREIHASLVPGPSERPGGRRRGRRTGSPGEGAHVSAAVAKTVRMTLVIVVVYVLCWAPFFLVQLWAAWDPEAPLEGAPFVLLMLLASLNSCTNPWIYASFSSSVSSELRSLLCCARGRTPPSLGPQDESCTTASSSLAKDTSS
# Sequence of Vasopressin V1a receptor (P37288 whole entry): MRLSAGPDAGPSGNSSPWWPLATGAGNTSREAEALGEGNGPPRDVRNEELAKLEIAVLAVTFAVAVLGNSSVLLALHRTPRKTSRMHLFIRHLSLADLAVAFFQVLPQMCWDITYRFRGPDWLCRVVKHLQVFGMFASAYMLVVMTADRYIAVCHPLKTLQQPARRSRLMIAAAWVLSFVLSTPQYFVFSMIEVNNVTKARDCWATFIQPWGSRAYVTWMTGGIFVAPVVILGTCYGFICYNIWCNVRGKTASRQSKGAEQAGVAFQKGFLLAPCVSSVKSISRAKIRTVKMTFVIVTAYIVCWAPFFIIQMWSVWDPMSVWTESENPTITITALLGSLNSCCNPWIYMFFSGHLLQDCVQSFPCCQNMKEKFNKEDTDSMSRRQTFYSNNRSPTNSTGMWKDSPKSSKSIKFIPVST
Structure (SMILES),fraction unbound at […] [1],clearance [2] [mL/min/kg],EC50 (Vasopressin V2 receptor) [pM],Activity (Vasopressin V1a receptor),CL [3] [%],Activity [4]
CC(C)[C@@H]1NC(=O)[C@H](Cc2ccccc2)NC(=O)[C@H](Cc2ccc(O)cc2)NC(=O)CCSSC[C@@H](C(=O)N2CCC[C@H]2C(=O)N[C@H](CCCNC(=N)N)C(=O)NCC(N)=O)NC(=O)[C@H](CC(N)=O)NC1=O ([Mpa]YFVNCP[dR]G-NH2; disulfide 1-6),0.69,9.6,50,Not Active,–,–
CCNC(=O)[C@@H](CCCNC(=N)N)NC(=O)[C@@H]1CCCN1C(=O)[C@@H]1CSSCCC(=O)N[C@@H](Cc2ccc(Cl)cc2)C(=O)N[C@@H](Cc2cccs2)C(=O)N[C@@H](C(C)C)C(=O)N[C@@H](CC(N)=O)C(=O)N1,0.12,11,320,Not Active,81,inactive
CNC(=O)[C@@H](CCCNC(=N)N)NC(=O)[C@@H]1CCCN1C(=O)[C@@H]1CSCCCC(=O)N[C@@H](Cc2ccc(Cl)cc2)C(=O)N[C@@H](Cc2cccs2)C(=O)N[C@@H](C(C)C)C(=O)N[C@@H](CC(N)=O)C(=O)N1,0.18,9.1,270,Not Active,–,inactive
CCNC(=O)[C@@H](CCCNC(=N)N)NC(=O)[C@@H]1CCCN1C(=O)[C@@H]1CCSCCC(=O)N[C@@H](Cc2ccc(Cl)cc2)C(=O)N[C@@H](Cc2cccs2)C(=O)N[C@@H](C(C)C)C(=O)N[C@@H](CC(N)=O)C(=O)N1,0.1,5.3,190,Not Active,67,inactive
CC(C)NC(=O)[C@@H](CCCNC(=N)N)NC(=O)[C@@H]1CCCN1C(=O)[C@@H]1CSCCCC(=O)N[C@@H](Cc2ccc(Cl)cc2)C(=O)N[C@@H](Cc2cccs2)C(=O)N[C@@H](C(C)C)C(=O)N[C@@H](CC(N)=O)C(=O)N1,0.15,15,450,Not Active,58,inactive
CC(C)[C@@H]1NC(=O)[C@H](Cc2cccs2)NC(=O)[C@H](Cc2ccc(Cl)cc2)NC(=O)CCCSC[C@@H](C(=O)N2CSC[C@H]2C(=O)N[C@H](CCCNC(=N)N)C(=O)NCCc2cccs2)NC(=O)[C@H](CC(N)=O)NC1=O,0.07,34,170,Not Active,100,inactive
CCNC(=O)[C@@H](CCCNC(=N)N)NC(=O)[C@@H]1C[C@@H](O)CN1C(=O)[C@@H]1CSCCCC(=O)N[C@@H](Cc2ccc(Cl)cc2)C(=O)N[C@@H](Cc2ccccc2)C(=O)N[C@@H](C(C)C)C(=O)N[C@@H](CC(N)=O)C(=O)N1,0.09,3.3,290,Not Active,–,inactive
CCNC(=O)[C@@H](CCCNC(=N)N)NC(=O)[C@@H]1CSCN1C(=O)[C@@H]1CCSCCC(=O)N[C@@H](Cc2ccc(Cl)cc2)C(=O)N[C@@H](Cc2cccs2)C(=O)N[C@@H](C(C)C)C(=O)N[C@@H](CC(N)=O)C(=O)N1,0.08,11,110,Not Active,–,inactive
CC(C)CNC(=O)[C@@H](CCCNC(=N)N)NC(=O)[C@@H]1C[C@@H](O)CN1C(=O)[C@@H]1CCSCCC(=O)N[C@@H](Cc2ccc(Cl)cc2)C(=O)N[C@@H](Cc2cccs2)C(=O)N[C@@H](C(C)C)C(=O)N[C@@H](CC(N)=O)C(=O)N1,0.08,5.9,200,Not Active,–,inactive
CCCNC(=O)[C@@H](CCCNC(=N)N)NC(=O)[C@@H]1CSCN1C(=O)[C@@H]1CSCCCC(=O)N[C@@H](Cc2ccc(Cl)cc2)C(=O)N[C@@H](Cc2cccs2)C(=O)N[C@@H](C(C)C)C(=O)N[C@@H](CC(N)=O)C(=O)N1,0.17,31,–,Not Active,90,inactive

# Reference: ChEMBL document CHEMBL4396873, “Discovery of Potent, Selective, and Short-Acting Peptidic V2 Receptor Agonists” (J Med Chem, 2019)
